The list is not random: actives were taken first. Their share in the collection is about 2.2%.
NR2E3 ag-1 = agonists of human NR2E3 nuclear receptor | AID 602229 | inhibition of corepressor binding, % at 3.98 µM | Q9Y5X4 | hit rate 0.35% among 360,000 | CHO-S Gal4-NCOR/VP16-NR2E3 two-hybrid, luciferase;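 active = inhibition above the mean of all tested compounds plus 3 SD, cut at about 70% in these data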;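 note: 0% = DMSO with NR2E3 transfected cells and 100% = cells lacking NR2E3 construct; higher means lower luciferase signal from less NR2E3 corepressor binding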
Target sequence (Q9Y5X4 whole entry, looked up, the tested form may be a part): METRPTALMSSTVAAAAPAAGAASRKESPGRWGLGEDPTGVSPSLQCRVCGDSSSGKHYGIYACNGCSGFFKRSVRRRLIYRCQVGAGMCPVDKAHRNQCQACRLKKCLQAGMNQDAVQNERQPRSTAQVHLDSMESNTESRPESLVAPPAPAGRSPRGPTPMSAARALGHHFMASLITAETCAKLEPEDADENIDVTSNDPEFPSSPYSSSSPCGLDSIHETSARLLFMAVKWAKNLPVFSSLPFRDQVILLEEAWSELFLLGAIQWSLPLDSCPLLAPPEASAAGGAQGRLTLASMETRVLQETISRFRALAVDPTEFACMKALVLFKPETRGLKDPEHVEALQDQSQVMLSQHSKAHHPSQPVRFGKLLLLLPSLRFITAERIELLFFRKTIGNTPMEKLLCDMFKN
697 NFkB inh = lowers PMA/ionomycin-induced NF-kB signal in 697 B cells | 697 B-cell NF-kB luciferase reporter, 16 h | inhibition, % at 4 µM | hit rate 0.33% among 330,000; in the data active = inhibition above about 35%
Jurkat NFkB inh = lowers PMA/ionomycin-induced NF-kB signal in Jurkat cells. hit rate 0.53% among 330,000. PMA/ionomycin-induced NF-kB luciferase reporter, luminescence. AID 435003. inhibition, % at 4 µM; in the data active = inhibition above about 50%
FGF22 binding-1 = shifts melting point of recombinant human FGF22 | hit rate 1.5% among 340,000 | AID 651658 | recombinant FGF22 thermal shift, SYPRO orange fluorescence; percent of sucrose octasulfate shift, DMSO zero | activity (Tm shift, normalised), % at 9.99 µM | Q9HCT0;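 active = mean Tm shift, scaled 0 neutral to 100 positive control, at about 1.3% or above, every replicate too, limit read from the data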
Target sequence (Q9HCT0 whole entry, looked up): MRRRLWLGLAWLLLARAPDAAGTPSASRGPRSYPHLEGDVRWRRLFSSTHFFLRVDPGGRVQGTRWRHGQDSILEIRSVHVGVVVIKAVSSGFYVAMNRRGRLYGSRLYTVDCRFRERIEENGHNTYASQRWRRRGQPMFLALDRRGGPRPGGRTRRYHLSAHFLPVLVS
NR2E3 ag-2 = activates human photoreceptor nuclear receptor NR2E3. Q9Y5X4. GST-NR2E3/biotin-RetCOR TR-FRET, 1536-well. inhibition of corepressor binding, % at 4.78 µM. hit rate 0.12% among 320,000. AID 2300;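 active = percent inhibition above the cutoff of mean plus 3 SD of all tested compounds, set per screening campaign, cut at about 20% in these data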;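 note: 0% = DMSO wells and 100% = biotin wells as full block of FRET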
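Material: NR2E3–RetCOR corepressor complex / Amount: 1.35 nM GST-NR2E3 / Medium: Tris pH 7.5 / Compound: single nominal compound dose of 4.8 µM / Incubation: 5 h at 4 °C / Technique: TR-FRET, Eu(K)-anti-GST donor, streptavidin-D2 acceptor, ex 340, em 617/671 nm / Read-out basis: percent loss of FRET ratio relative to control wells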
miR-122 sensor = blocks miR-122 activity in Huh7 sensor cells; Huh7 miR-122 Renilla luciferase sensor, 48 h; neutral wells = 0, positive control = 100; activation (reporter increase), % at 12.5 µM; hit rate 0.3% among 340,000; AID 602342;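 active = mean replicate activation score at least 90 and every replicate individually at or above 90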;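 note: higher luciferase means less miR-122 activity so hits act as miR-122 inhibitors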
FGF22 binding-2 = FGF22 (human) binding in thermal shift | AID 720646 | hit rate 2% among 1,000 | thermal shift activity, °C (ΔTm) at 38 µM | shares compounds with FGF22 binding-1 | recombinant FGF22 thermal shift, SYPRO orange fluorescence;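 active = fitted rise in melting shift crosses a set limit at or below the top valid dose tested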
SYPRO no-protein = counter-screen for FGF22 binders: compound-only thermal shift, no protein. compound-only SYPRO orange thermal shift counter-screen. shares compounds with FGF22 binding-1. AC50, µM (series often up to 38 µM). hit rate 2% among 1,000;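 active = rising signal whose fitted curve reaches the 0.54 level within the top valid dose, showing a melting point, actives reach about 13 µM in these data; inactive = the rest, including activity in the opposite direction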; note: value is where the raw curve crosses a fixed level and not half-maximal
Numbers without * were called inactive; i = inactive; / = no result shown; [ ] = remark or other dose.

SMILES	NR2E3 ag-1	697 NFkB inh	Jurkat NFkB inh	FGF22 binding-1	NR2E3 ag-2	miR-122 sensor	FGF22 binding-2	SYPRO no-protein
O=C(Cc1ccc(-n2cccc2)cc1)NCc1ccccc1Cl	-38.9	-6.0	47.0	/	1.5	49.3	/	/
C/C=C/c1ccc2c(c1)O[C@@H](CN(C)C(=O)Nc1cc(F)ccc1F)[C@@H](C)CN([C@H](C)CO)S2(=O)=O	/	/	/	1.3*	/	-5.0[16.7 µM]	-0.529[42 µM]	i
COc1ccc(NS(=O)(=O)c2cccc(C(=O)N3CCCCCC3)c2)cc1	-0.8	-13.5	1.9	-0.1	-2.0	/	/	/
O=C(N/N=C\c1cccnc1)c1cc(-c2ccc(Cl)s2)[nH]n1	-24.2	11.4	-0.5	1.3*	-0.7	/	-0.186	i
O=C([C@@H]1[C@@H](CO)[C@@H]2Cn3c(ccc(-c4cccnc4)c3=O)[C@H]1N2Cc1cccnc1)N1CCOCC1	/	/	/	0.3	/	5.8[16.7 µM]	/	/
C[C@H](CO)N1C[C@H](C)[C@H](CN(C)Cc2ccncc2)Oc2ccc(NC(=O)Nc3ccc4c(c3)OCO4)cc2CC1=O	/	/	/	-0.1	/	-4.5[16.7 µM]	/	/
CO[C@H](CN(C)S(=O)(=O)c1cccc(Cl)c1)[C@H](C)CN([C@@H](C)CO)S(=O)(=O)c1cccc(Cl)c1	/	/	/	1.8*	/	/	0.12[42 µM]	i
CC(C)NC(=O)NCC[C@@H]1CC[C@@H](NC(=O)c2ccc(F)cc2)[C@@H](CO)O1	/	/	/	-0.1	/	3.4[16.7 µM]	/	/
CC(C(=O)O/N=C(\N)c1ccccn1)c1ccc([N+](=O)[O-])cc1 (centres undefined)	-41.8	10.4	-23.3	-0.4	0.7	/	/	/
COC(=O)C(C)Oc1cc(OC(C)C(=O)OC)c2c(C)c(Cl)c(=O)oc2c1 (centres undefined)	-0.5	19.0	-3.5	1.6*	2.9	-7.9	/	i
Cc1ccc(NC(=O)Cn2cc(C(=O)C3CC3)c3ccccc32)c(C)c1	12.9	5.1	2.1	-0.3	1.7	3.1	/	/
Cc1noc(C)c1NC(=O)Nc1cccc2c1O[C@@H](CN(C)Cc1ccncc1)[C@@H](C)CN([C@H](C)CO)C2=O	/	/	/	-0.3	/	3.9[16.7 µM]	/	/
CCn1c(/C=C/c2ccc(F)cc2)nc2ccccc2c1=O	-5.2	3.9	-0.3	0.0	1.8	-11.7	/	/
O=C(C[C@H]1CC[C@@H]2[C@H](COC[C@@H](O)CN2CC2CCOCC2)O1)NCC1CCCCC1	/	/	/	0.7	/	-10.2[16.7 µM]	/	/
C[C@@H]1CN([C@@H](C)CO)S(=O)(=O)c2ccc(-c3ccncc3)cc2O[C@@H]1CN(C)C(=O)Nc1ccc(C(F)(F)F)cc1	/	/	/	1.5*	/	29.7[16.7 µM]	-0.076	i
O=C(N/N=C/c1ccc[nH]1)c1cc2ccccc2cc1O	-13.7	2.9	-5.2	1.8*	1.4	1.9	0.084	i
CCC(=O)N1[C@H](CO)[C@@H](c2ccccc2)[C@H]1CN(C)C(=O)CN1CCOCC1	/	/	/	1.6*	/	-16.7[16.7 µM]	-0.027	i
C[C@H](CO)N1C[C@H](C)[C@H](CN(C)C(=O)Nc2ccccc2)Oc2ccc(NC(=O)Nc3ccccc3)cc2CC1=O	/	/	/	1.2*	/	0.7[16.7 µM]	0.133	i
COc1ccccc1-c1ccc2c(c1)O[C@@H](CN(C)C(=O)Nc1cccc(F)c1)[C@H](C)CN([C@@H](C)CO)S2(=O)=O	/	/	/	2.0*	/	4.1[16.7 µM]	-0.149	11.3µM*
CN(NC1OC(=O)c2ccccc21)c1ncc(C(F)(F)F)cc1Cl (centres undefined)	-15.5	-25.1	-1.7	28.0*	-0.9	20.8	0.003	i
COc1ccc(NC(=O)Nc2ccc3c(c2)CC(=O)N([C@H](C)CO)C[C@@H](C)[C@@H](CN(C)S(=O)(=O)c2c(C)noc2C)O3)cc1	/	/	/	-0.3	/	-6.3[16.7 µM]	/	/
CCS(=O)(=O)Nc1ccc2c(c1)C(=O)N(C)[C@H]1CC[C@H](CC(=O)N3CCCCC3)O[C@@H]1CO2	/	/	/	0.3	/	-4.7[16.7 µM]	/	/
O=S(=O)(c1cccc2cccnc12)N1CCN(c2ccccc2)CC1	3.2	-11.2	-0.5	0.9	-0.7	3.8	/	/
CCOc1cc(CNc2ccc3c(c2)OCCO3)cc(Br)c1OCC(N)=O	-11.6	-28.6	7.1	/	0.8	-2.6	/	/
C/C=C/c1ccc([C@H]2[C@@H](CO)N(C(=O)CC)C23CN(C(=O)c2ccccc2)C3)cc1	/	/	/	1.4*	/	/	0.075	i
SMILES	NR2E3 ag-1	697 NFkB inh	Jurkat NFkB inh	FGF22 binding-1	NR2E3 ag-2	miR-122 sensor	FGF22 binding-2	SYPRO no-protein
O=C(COc1cccc(Cl)c1)NCC(c1cccs1)N1CCOCC1 (centres undefined)	-22.7	10.3	-11.3	1.6*	-3.0	/	-0.063	i
O=c1/c(=C/c2ccc(O)c([N+](=O)[O-])c2)sc2nc3ccccc3n12	-20.0	/	/	0.1	/	1.2	/	/
Fc1ccc(-c2cn3ccccc3n2)cc1	-87.7	-164.0	-110.3	0.2	4.5	-0.6	/	/
Cc1ccc(S(=O)(=O)N/N=C\c2ccc3c(c2)OCO3)cc1C	-11.1	5.8	-1.6	0.1	2.8	61.9	/	/
Cc1cc(C)n(-c2ccc(C(=O)Nc3ccc(S(=O)(=O)N(C)C)cc3)cc2)n1	-9.2	-23.3	-2.6	1.5*	6.4	/	-0.24	i
O=C(O)C1CSC2(CCN(Cc3ccccc3)CC2)N1 (centres undefined)	2.8	24.6	11.5	39.0*	/	-5.9	0.148	i
S=C(NCCN1CCOCC1)Nc1ccc(-c2nc3ccccc3[nH]2)cc1	-10.2	-69.2	-50.2	2.2*	7.7	/	-0.277	i
COc1cccc(NC(=O)N(C)C[C@H]2Oc3cc(-c4ccccc4F)ccc3S(=O)(=O)N([C@@H](C)CO)C[C@H]2C)c1	/	/	/	2.8*	/	-3.1[16.7 µM]	0.202[42 µM]	i
c1ccc(-n2cc(CN3CCC(N4CCOCC4)CC3)c(-c3ccc4c(c3)OCO4)n2)cc1	-10.8	1.8	13.9	0.4	-3.4	-11.4	/	/
CCN(CCn1cccn1)C(=O)CCc1nnc(Cc2c[nH]c3ccccc23)o1	-45.7	-17.4	-7.3	12.3*	-0.3	/	0.234	i
O=C(NCc1ccccc1)c1cc(-c2cccs2)on1	-109.9	-17.3	-28.8	0.0	1.8	-6.7	/	/
COCC(=O)NC[C@H]1[C@H](c2ccc(C3=CCCC3)cc2)[C@@H](CO)N1C(C)=O	/	/	/	1.3*	/	6.6[16.7 µM]	-0.058[42 µM]	i
O=[N+]([O-])c1ccc(Nc2ccccc2)nc1	-32.3	15.1	-3.0	1.4*	2.6	/	-0.016	i
Cc1ccc(F)cc1C(=O)N1CCC1(C)C(=O)O (centres undefined)	20.3	/	/	0.2	/	2.4	/	/
C[C@@H]1CN([C@H](C)CO)S(=O)(=O)c2ccc(C#CC3CC3)cc2O[C@H]1CN(C)C(=O)c1ccncc1	/	/	/	1.4*	/	-8.8[16.7 µM]	0.024	i

Compound activity from PubChem BioAssay.
